pIC50: −log10 of the molar value.

The nature of assay [1]: In vitro reversibility ratio in U937 cells. Type of assay: functional, U-937. An outline of the steps:
(§1)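 Human histiocytic lymphoma U937 cells, read by flow cytometry. Scores whether a complete mitotic block is maintained 10 h after drug washout.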

Another assay has as its system P388. The experiment in a line: Fold resistance calculated as the inhibition concentration ratio between retrovirally transformed murine P388/VMDRC.04 and parental P388 cells. Type of assay: functional. The method in brief: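 Readout of P-glycoprotein (PgP) susceptibility: IC50 in the retrovirally transformed P388/VMDRC.04 line divided by IC50 in parental P388 cells, giving fold resistance.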

Assay [2] relates to U-937. The experiment in a line: In vitro inhibitory concentration required to inhibit the growth of U937 cells was determined at 0 hr by mitotic block reversibility assay. Type of assay: functional. To be noted: Homo sapiens, U-937, 0 h.
Assay [3] deals with U-937. The experiment in a line: In vitro inhibitory concentration required to inhibit the growth of U937 cells was determined at 10 hr by mitotic block reversibility assay. Type of assay: functional. The settings on record: Homo sapiens, U-937, 10 h. An outline of the steps:
as §1

A further assay has as its system DLD-1. The experiment in a line: In vitro inhibitory concentration required to inhibit the growth of DLD-1 cells under continuous exposure conditions for 3-4 days. The settings on record: Homo sapiens. Type of assay: functional, cell-based. An outline of the steps:
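Human colon cancer DLD-1 cells grown under continuous drug exposure for 3–4 days. Growth inhibition measured and IC50 reported ± SEM, n = number of experiments.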

Turning to `C=C1C[C@@H]2CC[C@@]34C[C@@H]5O[C@@H]6C(O[C@H]7CC[C@H](CC(=O)C[C@@H]8[C@@H](OC)[C@@H](C[C@H](O)COC(=O)Nc9ccccc9)O[C@H]8C[C@H]8O[C@@H](CC[C@@H]1O2)C[C@@H](C)C8=C)O[C@@H]7[C@@H]6O3)[C@H]5O4`, the Reversibility ratio in assay [1] turned out to be 22. Moreover, the FR with P388 was 5.7. In addition, the IC99 in the assay with U-937 [2] was 0.003 µM; with U-937 [3], 0.065 µM. Also, the pIC50 with DLD-1 was 9.00.
Taken in the same sequence, the figures for `C=C1C[C@@H]2CC[C@@]34C[C@@H]5O[C@@H]6C(O[C@H]7CC[C@H](CC(=O)C[C@@H]8[C@@H](OC)[C@@H](C[C@H](O)COC(=O)Nc9ccc(OC)cc9)O[C@H]8C[C@H]8O[C@@H](CC[C@@H]1O2)C[C@@H](C)C8=C)O[C@@H]7[C@@H]6O3)[C@H]5O4` were 10, 5.8, 0.003 µM, 0.03 µM and 9.07.
In the case of `C=C1C[C@@H]2CC[C@@]34C[C@@H]5O[C@@H]6C(O[C@H]7CC[C@H](CC(=O)O[C@@H]8[C@@H](OC)[C@H](O)[C@H](CCO)O[C@H]8C[C@H]8O[C@@H](CC[C@@H]1O2)C[C@@H](C)C8=C)O[C@@H]7[C@@H]6O3)[C@H]5O4`, in assay [1], the Reversibility ratio amounted to 30. This compound also registered an IC99 in the assay with U-937 [2] of 0.01 µM.
In the case of `C=C1C[C@@H]2CC[C@@]34C[C@@H]5O[C@@H]6C(O[C@H]7CC[C@H](CC(=O)C[C@@H]8[C@@H](OC)[C@@H](C[C@H](O)CN9CCOCC9)O[C@H]8C[C@H]8O[C@@H](CC[C@@H]1O2)C[C@@H](C)C8=C)O[C@@H]7[C@@H]6O3)[C@H]5O4`, in assay [1], the Reversibility ratio is recorded as 7. Further, the FR with P388 is 4.7. Further, the IC99 in the assay on U-937 [2] is 0.003 µM; in the assay on U-937 [3], 0.02 µM. Also, the pIC50 in the assay with DLD-1 is 9.37.
Consider `C=C1C[C@@H]2CC[C@@]34C[C@@H]5O[C@@H]6C(O[C@H]7CC[C@H](CC(=O)C[C@@H]8[C@@H](OC)[C@@H](C[C@H](O)CS(=O)(=O)c9ccc(Cl)cc9)O[C@H]8C[C@H]8O[C@@H](CC[C@@H]1O2)C[C@@H](C)C8=C)O[C@@H]7[C@@H]6O3)[C@H]5O4`, for which the Reversibility ratio in assay [1] was determined as 10. For the same compound, the FR in the assay with P388 is 3.2. Further, the results for the IC99 with U-937 [2] and with U-937 [3] were 0.003 µM and 0.03 µM, respectively. Further, the pIC50 in the assay on DLD-1 is 9.18.
On to `C=C1C[C@@H]2CC[C@@]34C[C@@H]5O[C@@H]6C(O[C@H]7CC[C@H](CC(=O)C[C@@H]8[C@@H](OC)[C@@H](C[C@H](O)CN=[N+]=[N-])O[C@H]8C[C@H]8O[C@@H](CC[C@@H]1O2)C[C@@H](C)C8=C)O[C@@H]7[C@@H]6O3)[C@H]5O4`, for which the Reversibility ratio in assay [1] was 10. In addition, the FR in the assay on P388 is 1.9. Besides, the values for the IC99 in the assay on U-937 [2] and with U-937 [3] were 0.003 µM and 0.03 µM, respectively. The pIC50 in the assay with DLD-1 was 9.28.
Taken in the same sequence, the figures for `C=C1C[C@@H]2CC[C@@]34C[C@@H]5O[C@@H]6C(O[C@H]7CC[C@H](CC(=O)C[C@@H]8[C@@H](OC)[C@@H](C[C@H](O)CO)O[C@H]8C[C@H]8O[C@@H](CC[C@@H]1O2)C[C@@H](C)C8=C)O[C@@H]7[C@@H]6O3)[C@H]5O4` were 13, 9.7, 0.003 µM, 0.038 µM and 9.00.
Regarding `C=C1C[C@@H]2CC[C@@]34C[C@@H]5O[C@@H]6C(O[C@H]7CC[C@H](CC(=O)C[C@@H]8[C@@H](OC)[C@@H](CC(=O)CO)O[C@H]8C[C@H]8O[C@@H](CC[C@@H]1O2)C[C@@H](C)C8=C)O[C@@H]7[C@@H]6O3)[C@H]5O4`, in assay [1], the Reversibility ratio amounted to 10. In addition, the FR with P388 was 3.7. Besides, the IC99 in the assay with U-937 [2] amounted to 0.003 µM; with U-937 [3] it was 0.03 µM. Besides, the pIC50 with DLD-1 was 8.96.
Taken in the same sequence, the figures for `C=C1C[C@@H]2CC[C@@]34C[C@@H]5O[C@@H]6C(O[C@H]7CC[C@H](CC(=O)C[C@@H]8[C@@H](OC)[C@@H](C[C@H](O)COS(C)(=O)=O)O[C@H]8C[C@H]8O[C@@H](CC[C@@H]1O2)C[C@@H](C)C8=C)O[C@@H]7[C@@H]6O3)[C@H]5O4` were 10, 3, 0.003 µM, 0.03 µM and 9.10.
The corresponding values for `C=C1C[C@@H]2CC[C@@]34C[C@@H]5O[C@@H]6C(O[C@H]7CC[C@H](CC(=O)C[C@@H]8[C@@H](OC)[C@@H](C[C@H](O)CNC)O[C@H]8C[C@H]8O[C@@H](CC[C@@H]1O2)C[C@@H](C)C8=C)O[C@@H]7[C@@H]6O3)[C@H]5O4` are 1, 7, 0.01 µM, 0.01 µM and 8.48.
In the case of `C=C1C[C@@H]2CC[C@@]34C[C@@H]5O[C@@H]6C(O[C@H]7CC[C@H](CC(=O)O[C@@H]8[C@@H](OC)[C@@H](C[C@H](O)CO)O[C@H]8C[C@H]8O[C@@H](CC[C@@H]1O2)C[C@@H](C)C8=C)O[C@@H]7[C@@H]6O3)[C@H]5O4`, the Reversibility ratio in assay [1] was 8. In the assay with U-937 [2], this compound came in with an IC99 of 0.002 µM.
Taken in the same sequence, the figures for `C=C1C[C@@H]2CC[C@@]34C[C@@H]5O[C@@H]6C(O[C@H]7CC[C@H](CC(=O)O[C@@H]8[C@@H](C)[C@@H]9O[C@H](CO)[C@@H](O)C[C@@H]9O[C@H]8C[C@H]8O[C@@H](CC[C@@H]1O2)C[C@@H](C)C8=C)O[C@@H]7[C@@H]6O3)[C@H]5O4` were 24 and 0.009 µM.
Consider `C=C1C[C@@H]2CC[C@@]34C[C@@H]5O[C@@H]6C(O[C@H]7CC[C@H](CC(=O)C[C@@H]8[C@@H](OC)[C@@H](C[C@H](O)COC(=O)Nc9ccc(Cl)cc9)O[C@H]8C[C@H]8O[C@@H](CC[C@@H]1O2)C[C@@H](C)C8=C)O[C@@H]7[C@@H]6O3)[C@H]5O4`, for which, in assay [1], the Reversibility ratio came to 22. Also, the FR with P388 is recorded as 8.6. Further, the figures for the IC99 with U-937 [2] and in the assay with U-937 [3] were 0.003 µM and 0.065 µM, respectively. The same compound showed a negative logarithm of the IC50 (pIC50) in the assay on DLD-1 of 8.89.
Taken in the same sequence, the figures for `C=C1C[C@@H]2CC[C@@]34C[C@@H]5O[C@@H]6C(O[C@H]7CC[C@H](CC(=O)C[C@@H]8[C@@H](OC)[C@@H](C[C@H](O)COS(=O)(=O)c9ccc(C)cc9)O[C@H]8C[C@H]8O[C@@H](CC[C@@H]1O2)C[C@@H](C)C8=C)O[C@@H]7[C@@H]6O3)[C@H]5O4` were 4, 2.4, 0.007 µM, 0.03 µM and 8.70.
Turning to `C=C1C[C@@H]2CC[C@@]34C[C@@H]5O[C@@H]6C(O[C@H]7CC[C@H](CC(=O)C[C@@H]8[C@@H](OC)[C@@H](C[C@H](O)CC#N)O[C@H]8C[C@H]8O[C@@H](CC[C@@H]1O2)C[C@@H](C)C8=C)O[C@@H]7[C@@H]6O3)[C@H]5O4`, the Reversibility ratio in assay [1] came to 15. The FR in the assay with P388 is recorded as 7. The IC99 with U-937 [2] amounted to 0.002 µM; with U-937 [3] it was 0.03 µM. This compound also had a pIC50 with DLD-1 of 9.31.
`C=C1C[C@@H]2CC[C@@]34C[C@@H]5O[C@@H]6C(O[C@H]7CC[C@H](CC(=O)C[C@@H]8[C@@H](OC)[C@@H](C[C@H](O)CSc9ccc(OC)cc9)O[C@H]8C[C@H]8O[C@@H](CC[C@@H]1O2)C[C@@H](C)C8=C)O[C@@H]7[C@@H]6O3)[C@H]5O4`: in assay [1], the Reversibility ratio stood at 10. Also, the FR in the assay on P388 is 1.7. Also, the IC99 with U-937 [2] stood at 0.003 µM; with U-937 [3] it was 0.03 µM. In the assay with DLD-1, the pIC50 was 9.15.
The corresponding values for `C=C1C[C@@H]2CC[C@@]34C[C@@H]5O[C@@H]6C(O[C@H]7CC[C@H](CC(=O)C[C@@H]8[C@@H](OC)[C@@H](C[C@@H](O)CO)O[C@H]8C[C@H]8O[C@@H](CC[C@@H]1O2)C[C@@H](C)C8=C)O[C@@H]7[C@@H]6O3)[C@H]5O4` are 33, 13, 0.003 µM, 0.1 µM and 8.72.

In general, IC99 refers to the point of the concentration-response curve where the effect stands at 99%. The term pIC50 denotes the negative decadic logarithm of the IC50, by convention in mol/L. A high value points to a low IC50.

The values above are taken from ChEMBL document CHEMBL1138023, “Macrocyclic ketone analogues of halichondrin B” (Bioorg Med Chem Lett, 2004).
